Screening data from PubChem.
Only some compounds are listed: those with a hit (about 1.7% of all), similar ones and a draw of the others.
LMPTP block: LMPTP (human) inhibition | inhibition, % at 20 µM | AID 651560 | P24666 | hit rate 0.22% among 360,000 | recombinant LMPTP-A, OMFP fluorogenic substrate, fluorescence intensity;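 active = compounds that cut the enzyme signal by at least half of the control window in the single-dose screen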;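 also: plate controls were DMSO wells with enzyme plus substrate for no effect and substrate without enzyme for full effect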
Target sequence (P24666 whole entry, looked up): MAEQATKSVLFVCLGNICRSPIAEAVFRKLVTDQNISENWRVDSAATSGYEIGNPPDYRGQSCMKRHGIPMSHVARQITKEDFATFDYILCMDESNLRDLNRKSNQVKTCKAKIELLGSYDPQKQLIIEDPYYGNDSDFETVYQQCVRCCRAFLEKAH
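Material: LMPTP-A; amount: 0.625 nM enzyme; doses: single 20 µM dose; times: reaction 50 min, room temperature, dark; technique: fluorescence intensity of OMFP turnover product; benchmarks: no-enzyme and uninhibited controls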
STEP inh: inhibitors of human striatal-enriched phosphatase STEP. inhibition, % at 20 µM. recombinant STEP, OMFP fluorogenic substrate, fluorescence. hit rate 0.25% among 360,000;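 active = inhibition at 20 µM, scaled per plate between control wells, above about 37%, limit read from the data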;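 also: 0% = DMSO with enzyme and substrate and 100% = substrate only without enzyme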
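Test system: STEP tyrosine phosphatase / Reagent: OMFP at 25 µM / Doses: 20 µM, 1% DMSO / Read-out: percent inhibition scaled to no-enzyme and uninhibited-enzyme controls, plate-pattern corrected / Detection: FITC-channel fluorescence of OMFP product / Medium: Bis-Tris buffer pH 6.0, 2.5 mM DTT, 0.005% Tween 20 / Schedule: 20 min at room temperature, dark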
SUMO1-SIM PPI: modulators of human SUMO1-mediated protein-protein interactions. P63165. SUMO1 binding to a labelled peptide, TR-FRET, 1 h. inhibition, % at 20 µM. hit rate 0.33% among 360,000. AID 602429; in the data active = inhibition above about 37%
Target sequence (P63165 whole entry, looked up): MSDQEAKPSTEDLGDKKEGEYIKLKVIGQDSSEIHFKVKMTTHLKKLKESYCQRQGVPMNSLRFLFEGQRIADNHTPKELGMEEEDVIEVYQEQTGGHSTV
DNMT1 block: DNMT1 (human) enzyme inhibition. DNMT1 molecular beacon, Hinp1I cleavage, fluorescence. inhibition (reported as % activation of signal), % at 10 µM. hit rate 0.83% among 360,000; in the data active = inhibition above about 50%
Scp1 inh: blocks human Scp-1 phosphatase activity. Q9GZU7. Recombinant Scp1, phosphopeptide, malachite green phosphate absorbance. inhibition, % at 20 µM. hit rate 0.88% among 340,000;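 active = inhibition above about 50% at 20 µM, limit read from the data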;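 also: plate controls were DMSO wells with enzyme for no effect and wells lacking enzyme for full effect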
Target sequence (Q9GZU7 76-261 limits assumed): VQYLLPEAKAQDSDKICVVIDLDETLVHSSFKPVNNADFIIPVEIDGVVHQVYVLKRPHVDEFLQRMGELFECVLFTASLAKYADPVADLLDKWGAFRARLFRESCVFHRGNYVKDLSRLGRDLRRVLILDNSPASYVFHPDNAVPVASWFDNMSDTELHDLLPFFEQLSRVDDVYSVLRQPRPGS
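System: SCP-1 catalytic domain; Reagent: Phospho 17-mer peptide substrate; Doses: one concentration, 20 µM, with 1.0% DMSO; Incubation: 45 min room-temperature reaction, 5 min colour, 30 min stabiliser; Signal: Phosphate-binding colour reagent, absorbance read at 630 nm.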
Scp1 confirm: Scp-1 (human) inhibition, single-dose confirmed; shares compounds with Scp1 inh; recombinant SCP-1 catalytic domain, phosphate release, malachite green absorbance; inhibition, % at 20 µM; hit rate 61% among 2,500;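 also: plate controls were DMSO with enzyme for no effect and buffer wells lacking enzyme for full effect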
Scp-1 MG ctr: colorimetric interference in Scp-1 counter-screen. shares compounds with Scp1 inh. Colorimetric interference counterscreen, malachite green absorbance 630 nm. apparent inhibition (interference), % at 20 µM. 2,500 tested, under 10 active. AID 540313;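 also: compounds added after enzyme reaction finished so only phosphate colour detection is probed; plate controls were DMSO wells with completed Scp-1 reaction for no effect and substrate wells lacking enzyme for full effect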
Scp-1 Tm shift: Scp-1 (human) binding by thermal shift; shares compounds with Scp1 inh; Recombinant SCP1, Sypro Orange thermal shift Tm; thermal shift relative to vanadate control, % at 40 µM; hit rate 25% among 1,500; AID 540329;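 active = substances whose mean melting-temperature shift, as a percentage of the reference inhibitor's shift, reaches about 5.3%, limit read from the data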;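 also: 0% = Tm of DMSO wells and 100% = Tm with sodium orthovanadate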
* = called active by the depositor; . = no result given.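 The calls were made as follows, unless noted: active = inhibition of at least 30% at 20 µM; inactive = the rest.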

SMILES | LMPTP block | STEP inh | SUMO1-SIM PPI | DNMT1 block | Scp1 inh | Scp1 confirm | Scp-1 MG ctr | others
COc1cc(/C=N/Nc2ccc(F)cc2F)cc(OC)c1OC | 1 | 2 | -4 | 0 | -9 | . | .
C/C(=N/NC(N)=S)c1cc2ccc(O)cc2oc1=O | 10 | -3 | -1 | 47 | 55* | 36* | -12 | Scp-1 Tm shift=5
O=C1CCN(Cc2ccccc2)S(=O)(=O)c2ccccc21 | 1 | 1 | 4 | 3 | 68* | 63* | -16 | Scp-1 Tm shift=-21
O=C(Nc1ccc(Cl)cc1)OCc1cn(-c2ccc(Cl)cc2)nn1 | 0 | -3 | 0 | 9 | 84* | -11 | -21
CCCCCC(=O)NNC(=O)c1ccc(F)cc1 | 0 | 0 | -3 | 5 | -4 | . | .
CN(C)CCNc1ncnc2c1sc1nc(-c3ccccc3)c3c(c12)CCCC3 | -2 | 5 | -82 | 1 | -17 | . | .
Cc1ccc(Cn2cc(/C=N/Nc3ccc([N+](=O)[O-])cn3)c3ccccc32)cc1 | 3 | 1 | -17 | 34 | 2 | . | .
O=C1Nc2c(Cl)cccc2C1=O | 1 | 4 | -2 | -23 | . | . | .
COc1ccc(-c2ccc(N3C(c4ccsc4)=Cc4ccc(F)cc4C3c3c[nH]c4ccccc34)cc2)cc1 (centres undefined) | 4 | . | -25 | . | . | . | .
CCN(CCNC(=O)C1CC(=O)N(CCc2ccccc2)C1)c1ccccc1 (centres undefined) | -1 | -1 | 0 | -1 | -2 | 0 | -10
CC1CC2C3CCC4=CC(=O)CCC4(C)C3CCC2(C)C1(O)C(=O)CO (centres undefined) | -1 | -3 | -6 | 12 | 59* | -23 | -19
O=C(O)/C=C/c1cnc2ccccc2c1 | 0 | 0 | -4 | 2 | 55* | 10 | -13
CC(=O)Nc1ccc(C=NNC(=O)CCCC(=O)NN=Cc2ccc(NC(C)=O)cc2)cc1 | 0 | 0 | -23 | -1 | -10 | . | .
Cc1csc(=O)n1CCC(=O)OCC(=O)NCc1ccc(Cl)cc1Cl | 0 | 1 | -6 | -2 | -4 | . | .
COc1ccc(C(=O)N/N=C/c2sc3ccccc3c2O)cc1 | 1 | -6 | -13 | -10 | -13 | . | .
CSc1cnn(CCC#N)c(=O)n1 | 0 | . | -8 | . | . | . | .
CC(=O)C(Cc1ccc(Cl)nc1)Cc1ccc(Cl)nc1 | -1 | -1 | 1 | 1 | 69* | -7 | -13
CC(C)(C)OC(=O)[C@H](Cc1ccccc1)NC(=O)c1nc[nH]c1C(=O)N[C@@H](Cc1ccccc1)C(=O)OC(C)(C)C | 2 | 1 | 3 | -16 | -4 | . | .
Cc1ccccc1C(=O)NC1CC2CCCC(C1)N2C(=O)Nc1ccccc1 (centres undefined) | 1 | 0 | 1 | 1 | -4 | . | .
O=C(O)c1cccc2c1/C(=N/Nc1ccc([N+](=O)[O-])cc1[N+](=O)[O-])c1ccccc1-2 | 13 | 17 | -4 | -3 | 86* | 57* | -15 | Scp-1 Tm shift=12*
O=C1CC(C(=O)Nc2ccc(C(=O)O)cc2)C(c2ccccc2)O1 (centres undefined) | -2 | -5 | -1 | 1 | -11 | . | .
COc1ccccc1NC(=O)CSc1sc2c(O)cc(=O)[nH]c2c1C#N | 22 | 8 | 13 | 10 | 77* | 33* | -14 | Scp-1 Tm shift=13*
CC(=O)NC(=S)Nc1ccc(NC(=S)NC(=O)/C=C/c2ccco2)cc1 | 11 | 8 | -2 | 8 | -7 | . | .
CCn1c(C)[n+](Cc2ccccc2)c2ccc(C(=O)OC)cc21 | 1 | -3 | 0 | 4 | 102* | 53* | -6 | Scp-1 Tm shift=-4
O=C(N/N=C/c1ccccn1)c1cc(-c2ccc(Br)s2)[nH]n1 | 1 | 34 | -1 | 34 | 67* | 52* | -8 | Scp-1 Tm shift=-13
SMILES | LMPTP block | STEP inh | SUMO1-SIM PPI | DNMT1 block | Scp1 inh | Scp1 confirm | Scp-1 MG ctr | others
C[n+]1cccc(C(=O)NCC2CCCO2)c1 (centres undefined) | -3 | -1 | 4 | -3 | 60* | -9 | -18
C=CCn1c(SCc2nc3sc(C(=O)O)c(C)c3c(=O)[nH]2)nnc1-c1ccc(C(C)(C)C)cc1 | 1 | 8 | 16 | 11 | 69* | 55* | -14 | Scp-1 Tm shift=1
O=C(C[C@H]1C=C[C@@H](NC(=O)Cc2cccnc2)[C@@H](CO)O1)NCc1ccc2c(c1)OCO2 | -1 | . | 6 | . | . | . | .
Cc1cccc(C)c1-n1nnnc1C(c1ccnc2ccccc12)N(C)Cc1ccccc1 (centres undefined) | 4 | . | 3 | . | . | . | .
O=C1S/C(=C\c2ccc(O)c([N+](=O)[O-])c2)C(=O)N1c1ccccc1Cl | -10 | 6 | -15 | -5 | -8 | . | .
CCN(CCCCN1C(=O)c2ccccc2C1=O)c1ccc2c(c1)C(=O)N(C)C2=O | 6 | 2 | -15 | 31 | 67* | 68* | -11 | Scp-1 Tm shift=1
CC1(CCCN2C(=O)c3ccccc3C2=O)OCCO1 | 0 | 0 | -10 | 11 | 0 | . | .
O=C(N/N=C/c1cc([N+](=O)[O-])ccc1O)c1ccc2c(c1)OCCO2 | 4 | 6 | -12 | -3 | 64* | 48* | -6 | Scp-1 Tm shift=-3
CCCCCCn1c(COc2ccccc2F)nnc1SCC(=O)NC1CCS(=O)(=O)C1 (centres undefined) | 0 | -3 | -4 | -1 | -5 | . | .
CC(C)CC(=O)O/N=C1\C(=O)N(c2ccccc2)c2ccccc21 | -1 | -5 | -14 | 5 | -12 | . | .
COc1ccc(/C=N/N=C2/NC(=O)C(CC(=O)O)S2)cc1OCc1ccccc1Cl (centres undefined) | -1 | 1 | 7 | 3 | 81* | 72* | -4 | Scp-1 Tm shift=-5
COc1cc2oc(=O)cc(CN3CCCCC3)c2cc1Cl | -2 | -3 | -10 | 1 | . | . | .
Cc1ccnc(SCC(=O)NC2CCCCCC2)n1 | -1 | 3 | 2 | -2 | 1 | . | .
CC(Nc1ccc(F)cc1)=[N+](C)CCNS(=O)(=O)c1ccc(Cl)cc1 | -1 | -1 | 1 | 2 | 103* | 89* | -11 | Scp-1 Tm shift=-29
CC(C)c1cccc(-c2ccc3c(c2)S(=O)(=O)c2cccc(C(=O)NCc4ccco4)c2C3=O)c1 | 2 | 2 | 3 | 49 | 68* | 49* | 0 | Scp-1 Tm shift=11*
O=C(NC12CC3CC(CC(C3)C1)C2)c1cnccn1 | 0 | 3 | -3 | 11 | 51* | 27 | -11
